What is called MIC90 is an inhibitory concentration at the 90% level, which refers to growth in some studies and to a panel of isolates in others. One may read the IC50 as the concentration needed to halve the response being measured.

Each structure is given as a SMILES string. In brackets after ≈: the same amount, converted by molar mass. Activity calls are given as the source filed them. The calls are words filed in the database; no cut-off is given here.

The subject of assay [1] is Bacillus subtilis. Nature of the assay: Antibacterial activity against Bacillus subtilis ATCC 23857 after overnight incubation by microbroth dilution assay. The format is functional. Put shortly:
(§1)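 CLSI M7A7 microbroth dilution in Mueller-Hinton broth; S. pneumoniae broth given 5% lysed horse blood. DMSO stocks of 10 mg/mL; twofold dilutions to final 200–0.0125 µg/mL. Mid-log inoculum (OD600 0.5) diluted to final OD600 0.0005 (~10^5 CFU/mL). Overnight at 37°C; MIC is the lowest concentration inhibiting 90% of visible growth.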
Background: In broth dilution the organism is exposed to a series of concentrations in liquid medium.

A short description of assay [2]: Inhibition of Staphylococcus aureus PlsY expressed in Escherichia coli FB23281 using [U-14C]glycerol-PO4 as substrate after 20 mins by scintillation counting. Put shortly:
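Membranes from E. coli FB23281 (ΔplsY) expressing S. aureus PlsY (SA1187), 4 µg per reaction. pH 7.4 buffer of 100 mM Tris–HCl, 150 mM NaCl, 1 mg/mL BSA and 5 mM Na3VO4, with 100 µM [U-14C]glycerol-PO4. Started with 16:0-PO4 (final 100 µM), 20 min at 37°C. Spotted on filter discs, washed in graded ice-cold TCA, scintillation counted.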

The test system of assay [3] is Staphylococcus aureus subsp. aureus RN4220. Put plainly: Inhibition of PlsY in Staphylococcus aureus RN4220 harboring gpsA mutant assessed as Fab4-mediated fatty acid chain elongation measured as 21C fatty acid level at 50 uM after 2.5 hrs by mass spectrophotometry. On the set-up: scale not given: the % may be the effect or the level left. Put shortly:
(§2)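 RN4220 grown in Luria-Bertani broth at 37°C with 225 rpm shaking to OD600 0.5. 50 mL cultures treated for 2.5 h alongside a DMSO control. Lipids extracted by Bligh–Dyer and fatty acids analyzed by gas chromatography. Weight percent, mean of duplicates; not detected means <1%.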

The test system of assay [4] is Staphylococcus aureus. Nature of the assay: Inhibition of RNA synthesis in Staphylococcus aureus RN4220 harboring gpsA mutant assessed as inhibition of [3H]uracil incorporation into RNA at 50 uM incubated for 15 mins before [3H]uracil addition measured after 30 mins by scintillation counting. It is filed as functional, organism-based. Put shortly: (§3)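 RN4220 at OD600 0.5 in 10 mL aliquots, 15 min with compound. Then 30 min with 10 µCi label: 3H amino acid mix (protein), [3H]thymidine (DNA) or [3H]uracil (stable RNA). Cells collected on 0.45 µm filters, counted, OD600-normalized and expressed relative to untreated cells. Duplicates, mean with standard error.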

Assay [5] relates to Staphylococcus aureus subsp. aureus RN4220. Nature of the assay: Inhibition of PlsY in Staphylococcus aureus RN4220 harboring gpsA mutant assessed as Fab4-mediated fatty acid chain elongation measured as 20C fatty acid level at 25 uM after 2.5 hrs by mass spectrophotometry. Also noted: scale not given: the % may be the effect or the level left. The essentials: as §2
For assay [6], the system named is Staphylococcus aureus. Put plainly: Growth inhibition of Staphylococcus aureus RN4220 harboring gpsA mutant at >= 25 uM measured over 2 hrs by spectrophotometry. The format is functional, organism-based.
Assay [7] deals with Staphylococcus aureus. Put plainly: Antibacterial activity against Staphylococcus aureus ATCC 29213 after overnight incubation by microbroth dilution assay. It is filed as functional. Put shortly:
as §1

In assay [8] the test system is Staphylococcus aureus subsp. aureus RN4220. Nature of the assay: Inhibition of PlsY in Staphylococcus aureus RN4220 harboring gpsA mutant assessed as Fab4-mediated fatty acid chain elongation measured as 18C fatty acid level at 50 uM after 2.5 hrs by mass spectrophotometry. On the set-up: scale not given: the % may be the effect or the level left. The essentials: as §2

The test system is the same in assay [9]. Put plainly: Inhibition of PlsY in Staphylococcus aureus RN4220 harboring gpsA mutant assessed as Fab4-mediated fatty acid chain elongation measured as 21C fatty acid level at 25 uM after 2.5 hrs by mass spectrophotometry. Also noted: scale not given: the % may be the effect or the level left. The essentials:
as §2

Assay [10] deals with Staphylococcus aureus. Nature of the assay: Inhibition of protein synthesis in Staphylococcus aureus RN4220 harboring gpsA mutant assessed as inhibition of [3H]amino acid incorporation into protein at 50 uM incubated for 15 mins before [3H]amino acid addition measured after 30 mins by scintillation counting. It is filed as functional, organism-based. The essentials:
as §3

The test system of assay [11] is Staphylococcus aureus subsp. aureus RN4220. Nature of the assay: Inhibition of PlsY in Staphylococcus aureus RN4220 harboring gpsA mutant assessed as Fab4-mediated fatty acid chain elongation measured as 20C fatty acid level at 50 uM after 2.5 hrs by mass spectrophotometry. On the set-up: scale not given: the % may be the effect or the level left. Put shortly: as §2

For assay [12] the test system is unchanged. Nature of the assay: Inhibition of PlsY in Staphylococcus aureus RN4220 harboring gpsA mutant assessed as Fab4-mediated fatty acid chain elongation measured as 19C fatty acid level at 50 uM after 2.5 hrs by mass spectrophotometry. On the set-up: scale not given: the % may be the effect or the level left. The essentials:
as §2

For assay [13] the test system is unchanged. Nature of the assay: Inhibition of PlsY in Staphylococcus aureus RN4220 harboring gpsA mutant assessed as Fab4-mediated fatty acid chain elongation measured as 15C fatty acid level at 25 uM after 2.5 hrs by mass spectrophotometry. Also noted: scale not given: the % may be the effect or the level left. Put shortly: as §2
Assay [14] has the same test system. Put plainly: Inhibition of PlsY in Staphylococcus aureus RN4220 harboring gpsA mutant assessed as 34C phophotidylglycerol formation at 25 uM after 2.5 hrs by mass spectrophotometry. Put shortly: (§4)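 RN4220 grown in Luria-Bertani broth at 37°C to OD600 0.5. 50 mL aliquots treated for 2.5 h alongside a DMSO control. Cells PBS-washed, lipids extracted by Bligh–Dyer. Phosphatidylglycerol molecular species distribution determined by mass spectrometry.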

The test system is the same in assay [15]. Nature of the assay: Inhibition of PlsY in Staphylococcus aureus RN4220 harboring gpsA mutant assessed as Fab4-mediated fatty acid chain elongation measured as 19C fatty acid level at 25 uM after 2.5 hrs by mass spectrophotometry. On the set-up: scale not given: the % may be the effect or the level left. The essentials:
as §2

The test system is the same in assay [16]. Put plainly: Inhibition of PlsY in Staphylococcus aureus RN4220 harboring gpsA mutant assessed as Fab4-mediated fatty acid chain elongation measured as 18C fatty acid level at 25 uM after 2.5 hrs by mass spectrophotometry. Also noted: scale not given: the % may be the effect or the level left. Put shortly:
as §2

The subject of assay [17] is Enterococcus faecalis. Nature of the assay: Antibacterial activity against Enterococcus faecalis ATCC 33186 after overnight incubation by microbroth dilution assay. It is filed as functional. The essentials:
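CLSI microbroth dilution in Mueller-Hinton broth; compounds dissolved in DMSO, twofold serial dilutions giving final 200–0.0125 µg/mL. Inoculum from single colony grown at 37°C to mid-log (OD600 0.5), diluted to final OD600 0.0005 (~10^5 CFU/mL). Incubated overnight at 37°C; MIC = lowest concentration inhibiting 90% of visible growth.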

Assay [18] deals with Staphylococcus aureus subsp. aureus RN4220. Put plainly: Inhibition of PlsY in Staphylococcus aureus RN4220 harboring gpsA mutant assessed as 36C phophotidylglycerol formation at 50 uM after 2.5 hrs by mass spectrophotometry. The essentials: as §4
Assay [19] deals with Staphylococcus aureus. Nature of the assay: Growth inhibition of Staphylococcus aureus RN4220 harboring gpsA mutant at 6.25 to 100 uM measured immediately by spectrophotometry. The format is functional, organism-based.
Assay [20] has as its system Bacillus anthracis. Put plainly: Growth inhibition of Bacillus anthracis sterne at 5 uM measured immediately post-compound addition. The format is functional, organism-based.
Assay [21] concerns Staphylococcus aureus subsp. aureus RN4220. Put plainly: Inhibition of PlsY in Staphylococcus aureus RN4220 harboring gpsA mutant assessed as Fab4-mediated fatty acid chain elongation measured as 16C fatty acid level at 25 uM after 2.5 hrs by mass spectrophotometry. Also noted: scale not given: the % may be the effect or the level left. Put shortly: as §2
Assay [22] shares this test system. Nature of the assay: Inhibition of PlsY in Staphylococcus aureus RN4220 harboring gpsA mutant assessed as 35C phophotidylglycerol formation at 50 uM after 2.5 hrs by mass spectrophotometry. The essentials:
as §4

Assay [23] deals with Bacillus anthracis. Put plainly: Inhibition of RNA synthesis in Bacillus anthracis sterne assessed as Inhibition of [3H]uracil incorporation into RNA incubated for 15 mins prior to [3H]uracil addition measured after 30 mins by scintillation counting. The format is functional, organism-based.

For `O=C(CCCCCCCc1ccccc1)NS(=O)(=O)Oc1ccccc1`, the MIC90 in [1] was greater than 200 µg/mL; in assay [7], 12.5 µg/mL (≈ 33.3 µM); in assay [17], 100 µg/mL (≈ 266 µM). The compound further registered a half-maximal inhibitory concentration (IC50) in assay [2] of 25 µM. For the same compound, the Activity in [3] amounted to 14%; in assay [5] it was 9%; in [8] it was 12%; in assay [9], 12%; in assay [11], 13%; in assay [12] it was 14%. The Activity was determined as 37% in assay [13], 18% in [15], 9% in [16] and 5% in assay [21]. Moreover, the inhibition entry in assay [4] and in assay [10] was “inactive” each time. Further, the “growth inhibition (GI)” value in assay [6] and in [20] was “Active” each time. The inhibition entry in assay [14], in [18], in assay [22] and in assay [23] was “Active” each time. In addition, in assay [19], the “growth inhibition (GI)” value was “inactive”.

The values above are taken from ChEMBL document CHEMBL2086264.
